Legend:
Assay type in all cases: functional
CAKI-1 = assay: Cytotoxicity against human CAKI-1 cells assessed as cell growth at 10 uM after 48 hrs by SRB assay; conditions: CAKI-1, 48 h, read-out: Activity
OVCAR-3 = assay: Cytotoxicity against human OVCAR3 cells assessed as cell growth at 10 uM after 48 hrs by SRB assay; conditions: OVCAR-3, 48 h, read-out: Activity
How it was run: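 First stage of the NCI 60 human tumour cell line screen: a single dose is tested against every line. Cell growth is read as cellular protein by sulforhodamine B colorimetry after 48 h of drug exposure, with reference to a time-zero control and to untreated plates.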

NCI-H460 = assay: Cytotoxicity against human NCI-H460 cells assessed as growth inhibition after 48 hrs by SRB assay
How it was run: (§1)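 NCI 60-cell-line screen, five-dose stage: each cell line exposed for 48 h to five concentrations spanning five log steps; cellular protein measured by sulforhodamine B colorimetry. A time-zero cell control and plates without drug are used to derive GI50, TGI and LC50 from log-concentration dose-response curves.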

SW-620 = assay: Cytotoxicity against human SW620 cells assessed as growth inhibition after 48 hrs by SRB assay
How it was run: (§2)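 NCI 60-cell-line screen, two stages. Five-dose testing at […]. Cellular protein measured by sulforhodamine B colorimetry after 48 h drug exposure. A time-zero control and drug-free plates are used to derive GI50, TGI and LC50 from dose-response curves plotted as log10 concentration per cell line.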

SK-MEL-28 = assay: Cytotoxicity against human SK-MEL-28 cells assessed as growth inhibition after 48 hrs by SRB assay; how it was run: as §1
TK-10 = assay: Cytotoxicity against human TK10 cells assessed as growth inhibition after 48 hrs by SRB assay; how it was run: as §2
[1] = (§3) Cytotoxicity against human Hs578T cells assessed as growth inhibition after 48 hrs by SRB assay; conditions: Hs-578T
How it was run: (§4)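 NCI 60-cell-line five-dose screen at […]. Drug exposure was 48 h, followed by sulforhodamine B protein staining. GI50, TGI and LC50 were calculated against a time-zero control and untreated plates, with dose–response curves plotted from log10 concentration.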

Hs-578T = assay: as §3; how it was run: as §4
MCF7 = assay: Cytotoxicity against human MCF7 cells assessed as growth inhibition after 48 hrs by SRB assay; how it was run: as §1
COLO 205 = assay: Cytotoxicity against human COLO205 cells assessed as growth inhibition after 48 hrs by SRB assay; how it was run: as §4
KM12 = assay: Cytotoxicity against human KM12 cells assessed as growth inhibition after 48 hrs by SRB assay; how it was run: as §4
RPMI-8226 = assay: Cytotoxicity against human RPMI8226 cells assessed as growth inhibition after 48 hrs by SRB assay; how it was run: as §1
M14 = assay: Cytotoxicity against human M14 cells assessed as growth inhibition after 48 hrs by SRB assay; how it was run: as §4
HOP-62 = assay: Cytotoxicity against human HOP62 cells assessed as growth inhibition after 48 hrs by SRB assay; how it was run: as §4
NCI/ADR-RES = assay: (§5) Cytotoxicity against human NCI-ADR-RES cells assessed as growth inhibition after 48 hrs by SRB assay; how it was run: as §1
[2] = as §5; how it was run: as §1
ACHN = assay: Cytotoxicity against human ACHN cells assessed as growth inhibition after 48 hrs by SRB assay; how it was run: as §4
LOX IMVI = assay: Cytotoxicity against human LOXIMVI cells assessed as growth inhibition after 48 hrs by SRB assay; how it was run: as §4
[3] = (§6) Cytotoxicity against human OVCAR4 cells assessed as growth inhibition after 48 hrs by SRB assay; conditions: OVCAR-4, 48 h; how it was run: as §1
OVCAR-4 = assay: as §6; how it was run: as §1
SN12C = assay: Cytotoxicity against human SN12C cells assessed as growth inhibition after 48 hrs by SRB assay; how it was run: as §2
HT-29 = assay: Cytotoxicity against human HT-29 cells assessed as growth inhibition after 48 hrs by SRB assay; how it was run: as §4
CCRF-CEM = assay: Cytotoxicity against human CCRF-CEM cells assessed as growth inhibition after 48 hrs by SRB assay; how it was run: as §4
SR = assay: Cytotoxicity against human SR cells assessed as growth inhibition after 48 hrs by SRB assay; how it was run: as §2
SK-MEL-5 = assay: Cytotoxicity against human SK-MEL-5 cells assessed as growth inhibition after 48 hrs by SRB assay; how it was run: as §1
NCI-H226 = assay: Cytotoxicity against human NCI-H226 cells assessed as growth inhibition after 48 hrs by SRB assay; how it was run: as §1
MDA-MB-231 = assay: Cytotoxicity against human MDA-MB-231 cells assessed as growth inhibition after 48 hrs by SRB assay; how it was run: as §1
U-251 = assay: Cytotoxicity against human U251 cells assessed as growth inhibition after 48 hrs by SRB assay; how it was run: as §2
IGROV-1 = assay: Cytotoxicity against human IGROV1 cells assessed as growth inhibition after 48 hrs by SRB assay; how it was run: as §4
[4] = read-out: LC50 (the source's name)

O=C1c2ccccc2C(=O)c2c1ccc1[nH]c(=S)[nH]c21
growth at 10 µM (CAKI-1): 91.2% | growth at 10 µM (OVCAR-3): 86.9%

O=C1c2ccccc2C(=O)c2c1ccc1nc(SCCN3CCCC3)[nH]c21
growth inhibition (GI) (NCI-H460): Dose-dependent effect | TGI (NCI-H460; NCI-H460, 48 h): 4.77 µM | growth inhibition (GI) (SW-620): Dose-dependent effect | GI50 (SW-620; SW-620, 48 h): 1.94 µM | LC50 (SW-620; SW-620, 48 h): 19.7 µM | TGI (SW-620; SW-620, 48 h): 5.09 µM | growth inhibition (GI) (SK-MEL-28): Dose-dependent effect | GI50 (SK-MEL-28; SK-MEL-28, 48 h): 2.2 µM | LC50 (SK-MEL-28; SK-MEL-28, 48 h): 9.08 µM | TGI (SK-MEL-28; SK-MEL-28, 48 h): 4.47 µM | growth inhibition (GI) (TK-10): Dose-dependent effect | GI50 (TK-10; TK-10, 48 h): 4.22 µM | LC50 (TK-10; TK-10, 48 h): 46.8 µM | TGI (TK-10; TK-10, 48 h): 19.1 µM | GI50 [1]: 6.24 µM | TGI [1]: 25.8 µM | CC50 [1, 4]: 79.9 µM | growth inhibition (GI) (Hs-578T): Dose-dependent effect | growth inhibition (GI) (MCF7): Dose-dependent effect | GI50 (MCF7; MCF7, 48 h): 1.74 µM | LC50 (concentration killing 50% of cells) (MCF7; MCF7, 48 h): 45.6 µM | TGI (MCF7; MCF7, 48 h): 7.52 µM | growth inhibition (GI) (COLO 205): Dose-dependent effect | GI50 (COLO 205; COLO 205, 48 h): 3.07 µM | LC50 (COLO 205; COLO 205, 48 h): 58.6 µM | TGI (COLO 205; COLO 205, 48 h): 16.7 µM | growth inhibition (GI) (KM12): Dose-dependent effect | GI50 (KM12; KM12, 48 h): 2.32 µM | TGI (KM12; KM12, 48 h): 6.16 µM | CC50 (KM12; KM12, 48 h, read-out: LC50 (the source's name)): 24.4 µM | growth inhibition (GI) (RPMI-8226): Dose-dependent effect | GI50 (RPMI-8226; RPMI-8226, 48 h): 1.79 µM | LC50 (concentration causing 50% net cell kill) (RPMI-8226; RPMI-8226, 48 h): 15.4 µM | TGI (RPMI-8226; RPMI-8226, 48 h): 4.31 µM | growth inhibition (GI) (M14): Dose-dependent effect | GI50 (M14; M14, 48 h): 8.24 µM | LC50 (M14; M14, 48 h): 47.9 µM | TGI (M14; M14, 48 h): 21.2 µM | growth inhibition (GI) (HOP-62): Dose-dependent effect | GI50 (HOP-62; HOP-62, 48 h): 18 µM | TGI (HOP-62; HOP-62, 48 h): 33.2 µM | growth inhibition (GI) (NCI/ADR-RES): Dose-dependent effect | GI50 [2]: 6.98 µM | LC50 (concentration causing 50% net cell kill) [2]: > 100 µM | TGI [2]: 33.7 µM | GI50 (ACHN): 2.34 µM | TGI (ACHN): 16.5 µM | growth inhibition (GI) (ACHN): Dose-dependent effect | CC50 (ACHN; [4]): 41.1 µM | GI50 (LOX IMVI): 1.43 µM | LC50 (LOX IMVI): 6.25 µM | TGI (LOX IMVI): 2.99 µM | growth inhibition (GI) (LOX IMVI): Dose-dependent effect | GI50 [3]: 1.89 µM | LC50 (concentration killing 50% of cells) [3]: 38.9 µM | TGI [3]: 7.34 µM | growth inhibition (GI) (OVCAR-4): Dose-dependent effect | GI50 (SN12C): 5.96 µM | TGI (SN12C): 19.6 µM | growth inhibition (GI) (SN12C): Dose-dependent effect | CC50 (SN12C; [4]): 46.1 µM | growth inhibition (GI) (HT-29): Dose-dependent effect | GI50 (HT-29; HT-29, 48 h): 1.81 µM | TGI (HT-29; HT-29, 48 h): 4.66 µM | CC50 (HT-29; HT-29, 48 h, read-out: LC50 (the source's name)): 15.2 µM | GI50 (CCRF-CEM): 3.34 µM | LC50 (CCRF-CEM): 62.8 µM | TGI (CCRF-CEM): 15.6 µM | growth inhibition (GI) (CCRF-CEM): Dose-dependent effect | GI50 (SR): 1.48 µM | LC50 (50% lethal concentration) (SR): 86.3 µM | TGI (SR): 4.19 µM | growth inhibition (GI) (SR): Dose-dependent effect | growth inhibition (GI) (SK-MEL-5): Dose-dependent effect | GI50 (SK-MEL-5; SK-MEL-5, 48 h): 12.9 µM | LC50 (concentration killing 50% of cells relative to time zero) (SK-MEL-5; SK-MEL-5, 48 h): 54.8 µM | TGI (SK-MEL-5; SK-MEL-5, 48 h): 26.6 µM | growth inhibition (GI) (NCI-H226): Dose-dependent effect | TGI (NCI-H226; NCI-H226, 48 h): 36.6 µM | growth inhibition (GI) (MDA-MB-231): Dose-dependent effect | GI50 (MDA-MB-231; MDA-MB-231, 48 h): 4.46 µM | LC50 (MDA-MB-231; MDA-MB-231, 48 h): 43.9 µM | TGI (MDA-MB-231; MDA-MB-231, 48 h): 16.2 µM | growth inhibition (GI) (U-251): Dose-dependent effect | GI50 (U-251; U-251, 48 h): 6.84 µM | TGI (U-251; U-251, 48 h): 20.3 µM | CC50 (U-251; U-251, 48 h, read-out: LC50 (the source's name)): 47.1 µM | growth inhibition (GI) (IGROV-1): Dose-dependent effect | GI50 (IGROV-1; IGROV-1, 48 h): 0.56 µM | LC50 (IGROV-1; IGROV-1, 48 h): 22.4 µM | TGI (IGROV-1; IGROV-1, 48 h): 3.39 µM

Reference: ChEMBL document CHEMBL3120102, “Structure-based design, synthesis and biological evaluation of novel anthra[1,2-d]imidazole-6,11-dione homologues as potential antitumor agents” (2013)
